Tests used:
[1] = target: T1, Steryl-sulfatase (Homo sapiens) (UniProt P08842); assay: Inhibition of steroid sulfatase in human JEG3 cell lysates at 10 uM using [3H] E1S as substrate after 1 hr by scintillation spectrometry analysis relative to control; assay type: cell-free; settings: JEG-3
T1 sequence (whole entry): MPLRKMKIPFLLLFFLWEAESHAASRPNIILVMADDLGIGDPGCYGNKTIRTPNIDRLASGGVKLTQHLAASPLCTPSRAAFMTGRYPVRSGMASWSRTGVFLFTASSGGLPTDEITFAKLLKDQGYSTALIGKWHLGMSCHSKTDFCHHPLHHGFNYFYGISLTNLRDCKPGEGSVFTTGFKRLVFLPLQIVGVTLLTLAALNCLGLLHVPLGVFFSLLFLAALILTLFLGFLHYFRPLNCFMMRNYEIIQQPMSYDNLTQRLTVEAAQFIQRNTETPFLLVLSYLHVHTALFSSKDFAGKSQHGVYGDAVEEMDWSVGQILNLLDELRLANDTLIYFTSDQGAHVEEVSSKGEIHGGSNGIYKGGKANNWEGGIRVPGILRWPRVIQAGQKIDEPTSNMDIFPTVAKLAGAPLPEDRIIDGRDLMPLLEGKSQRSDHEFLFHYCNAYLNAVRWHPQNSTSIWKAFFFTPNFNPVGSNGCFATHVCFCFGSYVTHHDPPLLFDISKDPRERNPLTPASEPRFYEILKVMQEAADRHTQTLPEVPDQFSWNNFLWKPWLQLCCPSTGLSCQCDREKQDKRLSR
Summary of the method: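 JEG-3 placental choriocarcinoma lysate (125 µg protein/mL) incubated 1 h with inhibitor at 10 µM and [3H]E1S brought to 20 µM with unlabelled E1S. Estrone product extracted into toluene, [14C]E1 used to correct for losses, 3H/14C counted by scintillation. Reported as % inhibition versus untreated control, mean ± SEM, n=3.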

Steryl-sulfatase [2] = target: T2, Steryl-sulfatase (Homo sapiens, UniProt P08842); assay: Inhibition of steroid sulfatase in human JEG3 cell lysates using [3H] E1S as substrate after 1 hr by scintillation spectrometry analysis; assay type: cell-free, JEG-3
T2 sequence (P08842 whole entry): T1 sequence (whole entry)
Summary of the method: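 Estrone taken into toluene, recovery corrected with [14C]E1, scintillation counting. E1S hydrolysed calculated from 3H counts and substrate specific activity, and IC50 derived from the dose-response.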

T47D = assay: Antiproliferative activity against human T47D cells assessed as reduction in cell proliferation measured after 5 days in presence of estradiol sulfate by crystal violet staining based assay; assay type: functional; settings: 120 h
Summary of the method: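 T-47D cells kept in EMEM with pyruvate, gentamycin, bicarbonate and 10% FBS at 37 °C, 5% CO2. After 3 days of growth, medium swapped for one with compound, 100 nM estradiol sulfate and 10% charcoal-stripped FBS, then 5 days of incubation. Glutaraldehyde fixation, crystal violet stain, ethanol elution, OD at 578 nm. IC50 reported as mean ± SEM of triplicate assays.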

Steryl-sulfatase [3] = target: T2, Steryl-sulfatase; assay: Inhibition of steroid sulfatase in human JEG3 cells using [3H] E1S as substrate incubated for 20 hrs by scintillation spectrometry analysis; assay type: cell-based, JEG-3
Summary of the method: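 Intact JEG-3 monolayers incubated 20 h at 37 °C in serum-free EMEM with [3H]E1S (5 pmol, 60 Ci/mmol), with or without inhibitor at 10 µM. Estrone in the medium separated from E1S by toluene partition, [14C]estrone used to correct for procedural losses. E1S hydrolysed calculated from scintillation counts.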

inhibition [1] [%] | IC50 (Steryl-sulfatase [2]) [µM] | IC50 (T47D) [µM] | IC50 (Steryl-sulfatase [3]) [µM] | SMILES
86.3 |  |  |  | NS(=O)(=O)Oc1ccc(NC(=O)C23CC4CC(CC(C4)C2)C3)cc1F
-5.3 |  |  |  | NS(=O)(=O)Oc1ccc(CNC(=O)C23CC4CC(CC(C4)C2)C3)cc1
52.3 |  |  |  | NS(=O)(=O)Oc1ccc(NC(=O)C2CCCCCC2)cc1
61 |  |  |  | CN(C(=O)C12CC3CC(CC(C3)C1)C2)c1ccc(OS(N)(=O)=O)cc1
25.4 |  |  |  | NS(=O)(=O)Oc1ccc(NC(=O)c2ccccc2)cc1
53.6 |  |  |  | NS(=O)(=O)Oc1ccc(NC(=O)c2ccc3ccccc3c2)cc1
94.6 | 0.0741 | 4.67 |  | NS(=O)(=O)Oc1ccc(C(=O)NC23CC4CC(CC(C4)C2)C3)cc1Br
82.7 |  |  |  | NS(=O)(=O)Oc1ccc(NC(=O)C23CC4CC(CC(C4)C2)C3)cc1Br
24.6 |  |  |  | NS(=O)(=O)Oc1ccc(NC(=O)c2ccc(Cl)cc2)cc1
88.6 |  |  |  | NS(=O)(=O)Oc1ccc(NC(=O)C23CC4CC(CC(C4)C2)C3)cc1Cl
63.4 |  |  |  | NS(=O)(=O)Oc1ccc2c(ccn2C(=O)C23CC4CC(CC(C4)C2)C3)c1
5.32 |  |  |  | NS(=O)(=O)Oc1ccc(NC(=O)NC23CC4CC(CC(C4)C2)C3)cc1
58.5 |  |  |  | Cc1cc(OS(N)(=O)=O)ccc1NC(=O)C12CC3CC(CC(C3)C1)C2
97.2 | 0.0677 | 3.4 |  | NS(=O)(=O)Oc1ccc(C(=O)NC23CC4CC(CC(C4)C2)C3)cc1F
12.9 |  |  |  | NS(=O)(=O)Oc1ccc(NC(=O)c2cccnc2)cc1
93.9 | 0.11 | 5.78 | 0.0136 | NS(=O)(=O)Oc1ccc(NC(=O)C23CC4CC(CC(C4)C2)C3)cc1
14.3 |  |  |  | NS(=O)(=O)Oc1ccc2c(ccn2C(=O)C2CCCCC2)c1
72.7 |  |  |  | COc1ccc(C(=O)Nc2ccc(OS(N)(=O)=O)cc2)cc1
90 |  |  |  | NS(=O)(=O)Oc1ccc(C(=O)NC23CC4CC(CC(C4)C2)C3)cc1
62 |  |  |  | NS(=O)(=O)Oc1ccc(NC(=O)C2CCCC2)cc1
 |  | 0.92 |  | NS(=O)(=O)Oc1ccc2c3c(c(=O)oc2c1)CCCCC3 [IROSUSTAT]
98.3 | 0.0258 | 1.04 | 0.15 | NS(=O)(=O)Oc1ccc(C(=O)NC23CC4CC(CC(C4)C2)C3)cc1Cl
